# ChEMBL document CHEMBL1150415 (J Med Chem, 2008)
# pIC50: −log10 of the molar value. The source made the active and inactive calls. The calls are words filed in the database; no cut-off is given here.
# Columns and labels:
# [1] = Plasma clearance in Sprague-Dawley rat at 2 mg/kg, iv; format: ADME, organism-based; design: dose 2 mg/kg, route intravenous
# [2] = Inhibition of cytosolic phospholipase A2alpha by GLU micelle assay
# How it was run: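 Micellar assay with 7-hydroxycoumarinyl-γ-linolenate (GLU) substrate, presenting inhibitor and substrate to the enzyme in high-lipid micelles. Each run gives the mean of duplicate assays, and values come from at least two runs.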
# Blood = assay: Inhibition of TXB2 production in Sprague-Dawley rat whole blood; format: functional, tissue-based
# How it was run: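 Rat whole blood stimulated with calcium ionophore A23187 at 5 µM, with thromboxane B2 measured. Each run gives the mean of triplicate assays, and values come from at least two runs.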
# MC9 [3] = assay: Inhibition of LTB4 production in mouse MC9 cells; format: functional, cell-based
# MC9 [4] = assay: Inhibition of leukotrienes production in mouse MC9 cells; format: functional, cell-based
# How it was run: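 Murine MC-9 mast cells stimulated through the IgE receptor to release arachidonic acid. Leukotriene production (5-LO pathway) was quantified.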
# Rattus norvegicus [5] = assay: Reduction in cartilage damage in Freund's adjuvant-induced arthritis Lewis rat model at 5 mg/kg, po for 11 days; format: functional, organism-based; design: dose 5 mg/kg
# How it was run: (§1)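 Arthritis was induced in Lewis rats by intradermal complete Freund's adjuvant at the base of the tail. Oral treatment began on day 8, when mean clinical joint scores were 12, and continued for 11 days. Tarsal joints were taken at necropsy and lesions were scored histologically in blinded fashion.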
# Rattus norvegicus [6] = assay: Inhibition of carrageenan-induced paw edema in Sprague-Dawley rat administered 2 hrs before carrageenan challenge at 25 mg/kg, po; format: functional
# [7] = Plasma concentration in adjuvant-induced arthritis Lewis rat model at 5 mg/kg, po after 16 hrs; format: ADME, organism-based; design: dose 5 mg/kg, route oral
# MC9 [8] = assay: Inhibition of PGF2apha production in arachidonic acid-stimulated mouse MC9 cells; format: functional, cell-based
# [9] = Plasma concentration in adjuvant-induced arthritis Lewis rat model at 5 mg/kg, po after 4 hrs; format: ADME, organism-based; design: dose 5 mg/kg, route oral
# Rattus norvegicus [10] = assay: Inhibition of PGE2 production in carrageenan-stimulated rat air pouch model at 2 mg/kg, ip after 6 hrs; format: functional; conditions: route intraperitoneal
# How it was run: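 Rats given an intraperitoneal dose. Carrageenan was injected into a preformed air pouch, contents were collected 6 h later, and PGE2 was quantified.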
# Rattus norvegicus [11] = assay: Reduction in synovitis damage in Freund's adjuvant-induced arthritis Lewis rat model at 5 mg/kg, po for 11 days; format: functional, organism-based; design: dose 5 mg/kg; how it was run: as §1
# MC9 [12] = assay: Inhibition of PGF2alpha production in mouse MC9 cells; format: functional, cell-based
# Rattus norvegicus [13] = assay: Inhibition of carrageenan-induced paw edema in Sprague-Dawley rat administered 2 hrs before carrageenan challenge at 10 mg/kg, po; conditions: read-out: INH
Structure (SMILES),pIC50 [2],pIC50 (Blood),other results
O=C(O)c1ccc(S(=O)(=O)CCc2c(CCNS(=O)(=O)Cc3c(F)cccc3F)n(C(c3ccccc3)c3ccccc3)c3ccc(Cl)cc23)cc1,7.70,6.82,clearance [1]: 186 mL/min/kg
O=C(O)c1ccc(OCCc2c(CCNS(=O)(=O)Cc3ccccc3[N+](=O)[O-])n(C(c3ccccc3)c3ccccc3)c3ccc(Cl)cc23)cc1,7.07,7.52,–
O=C(O)c1ccc(Cc2c(CCNS(=O)(=O)Cc3ccccc3)n(C(c3ccccc3)c3ccccc3)c3ccc(Cl)cc23)cc1,4.48,< 5.00,–
O=C(O)CCc1ccc(S(=O)(=O)CCc2c(CCNS(=O)(=O)Cc3ccccc3Cl)n(C(c3ccccc3)c3ccccc3)c3ccc(Cl)cc23)cc1,8.00,7.70,clearance [1]: 63 mL/min/kg
O=C(O)CCc1ccc(OCCc2c(CCNS(=O)(=O)Cc3ccccc3)n(C(c3ccccc3)c3ccccc3)c3ccc(Cl)cc23)cc1,6.72,7.15,–
O=C(O)CCc1ccc(S(=O)(=O)CCc2c(CCNS(=O)(=O)Cc3ccccc3)n(C(c3ccccc3)c3ccccc3)c3ccc(Cl)cc23)cc1,7.52,7.70,clearance [1]: 150 mL/min/kg
O=C(O)c1ccc(CCCc2c(CCNS(=O)(=O)Cc3c(F)cccc3F)n(C(c3ccccc3)c3ccccc3)c3ccc(Cl)cc23)cc1,7.22,6.44,–
O=C(O)c1ccc(S(=O)(=O)CCc2c(CCNS(=O)(=O)Cc3ccc(Cl)c(Cl)c3)n(C(c3ccccc3)c3ccccc3)c3ccc(Cl)cc23)cc1,7.70,6.82,clearance [1]: 19 mL/min/kg
O=C(O)CCc1ccc(Cc2c(CCNS(=O)(=O)Cc3ccccc3)n(C(c3ccccc3)c3ccccc3)c3ccc(Cl)cc23)cc1,5.70,6.05,–
CN(CCc1c(CCNS(=O)(=O)Cc2ccccc2)n(C(c2ccccc2)c2ccccc2)c2ccc(Cl)cc12)c1ccc(C(=O)O)cc1,5.37,5.74,–
O=C(O)CCc1ccc(S(=O)(=O)CCc2c(CCNS(=O)(=O)Cc3c(F)cccc3F)n(C(c3ccccc3)c3ccccc3)c3ccc(Cl)cc23)cc1,7.15,7.70,–
O=C(O)c1ccc(CCCc2c(CCNS(=O)(=O)Cc3ccccc3Cl)n(C(c3ccccc3)c3ccccc3)c3ccc(Cl)cc23)cc1,7.70,7.52,clearance [1]: 7 mL/min/kg
CC(c1cc2ccccc2s1)N(O)C(N)=O (configuration not stated) [ZILEUTON],–,–,pIC50 (MC9 [3]): 6.26; Activity (MC9 [4]): Active
Cc1ccc(-c2cc(C(F)(F)F)nn2-c2ccc(S(N)(=O)=O)cc2)cc1 [CELECOXIB],–,–,Activity (Rattus norvegicus [5]): Active; inhibition in vivo at 25 mg/kg (Rattus norvegicus [6]): 37%; concentration at 16 h [7]: 129 ng/mL; pIC50 (MC9 [8]): 6.52; concentration at 4 h [9]: 1130 ng/mL; inhibition in vivo at 2 mg/kg (Rattus norvegicus [10]): 90%; Activity (Rattus norvegicus [11]): Active; pIC50 (MC9 [12]): 6.40
O=C(O)c1ccc(CCCc2c(CCNS(=O)(=O)Cc3ccccc3)n(C(c3ccccc3)c3ccccc3)c3ccc(Cl)cc23)cc1,7.15,7.15,–
O=C(O)c1ccc(S(=O)(=O)CCc2c(CCNS(=O)(=O)Cc3ccccc3)n(C(c3ccccc3)c3ccccc3)c3ccc(Cl)cc23)cc1,7.70,7.10,clearance [1]: 54 mL/min/kg
O=C(O)CCc1ccc(S(=O)(=O)CCc2c(CCNS(=O)(=O)Cc3ccc(Cl)c(Cl)c3)n(C(c3ccccc3)c3ccccc3)c3ccc(Cl)cc23)cc1,7.40,7.40,clearance [1]: 10 mL/min/kg
O=C(O)COc1ccc(Cc2c(CCNS(=O)(=O)Cc3ccccc3)n(C(c3ccccc3)c3ccccc3)c3ccc(Cl)cc23)cc1,5.15,< 5.00,–
O=C(O)c1ccc(S(=O)(=O)CCc2c(CCNS(=O)(=O)Cc3ccccc3Cl)n(C(c3ccccc3)c3ccccc3)c3ccc(Cl)cc23)cc1,8.00,7.22,–
O=C(O)Cc1nc(CCCc2c(CCNS(=O)(=O)Cc3ccccc3)n(C(c3ccccc3)c3ccccc3)c3ccc(Cl)cc23)no1,< 4.70,–,–
O=C(O)c1ccc(NCCc2c(CCNS(=O)(=O)Cc3ccccc3)n(C(c3ccccc3)c3ccccc3)c3ccc(Cl)cc23)cc1,6.17,6.40,–
Cc1ccccc1CS(=O)(=O)NCCc1c(CCCc2ccc(C(=O)O)cc2)c2cc(Cl)ccc2n1C(c1ccccc1)c1ccccc1,7.52,7.70,clearance [1]: 6 mL/min/kg
Cc1cccc(C)c1CS(=O)(=O)NCCc1c(CCS(=O)(=O)c2ccc(C(=O)O)cc2)c2cc(Cl)ccc2n1C(c1ccccc1)c1ccccc1,8.40,7.15,clearance [1]: 25 mL/min/kg
COc1ccc2cc([C@H](C)C(=O)O)ccc2c1 [NAPROXEN],–,–,pIC50 (MC9 [8]): 6.48; inhibition in vivo at 10 mg/kg (Rattus norvegicus [13]): 50%; pIC50 (MC9 [12]): 6.70

# Second part, led by results:
pIC50 [2],pIC50 (Blood),Structure (SMILES),other results
6.66,6.44,O=C(O)c1ccc(OCCc2c(CCNS(=O)(=O)Cc3cccnc3)n(C(c3ccccc3)c3ccccc3)c3ccc(Cl)cc23)cc1,–
6.74,7.10,O=C(O)c1ccc(OCCc2c(CCNS(=O)(=O)Cc3c(F)cccc3F)n(C(c3ccccc3)c3ccccc3)c3ccc(Cl)cc23)cc1,clearance [1]: 32 mL/min/kg
6.96,7.15,O=C(O)c1ccc(OCCc2c(CCNS(=O)(=O)Cc3cccc([N+](=O)[O-])c3)n(C(c3ccccc3)c3ccccc3)c3ccc(Cl)cc23)cc1,–
7.22,7.15,N#Cc1ccccc1CS(=O)(=O)NCCc1c(CCOc2ccc(C(=O)O)cc2)c2cc(Cl)ccc2n1C(c1ccccc1)c1ccccc1,–
6.80,7.05,O=C(O)c1ccc(OCCc2c(CCNS(=O)(=O)Cc3ccc([N+](=O)[O-])cc3)n(C(c3ccccc3)c3ccccc3)c3ccc(Cl)cc23)cc1,–
6.52,6.80,N#Cc1cccc(CS(=O)(=O)NCCc2c(CCOc3ccc(C(=O)O)cc3)c3cc(Cl)ccc3n2C(c2ccccc2)c2ccccc2)c1,–
6.40,6.46,O=C(O)c1ccc(OCCc2c(CCNS(=O)(=O)Cc3ccccn3)n(C(c3ccccc3)c3ccccc3)c3ccc(Cl)cc23)cc1,–
7.30,7.30,O=C(O)c1ccc(OCCc2c(CCNS(=O)(=O)Cc3ccccc3Cl)n(C(c3ccccc3)c3ccccc3)c3ccc(Cl)cc23)cc1,–
6.59,6.82,N#Cc1ccc(CS(=O)(=O)NCCc2c(CCOc3ccc(C(=O)O)cc3)c3cc(Cl)ccc3n2C(c2ccccc2)c2ccccc2)cc1,–
6.96,–,O=C(O)c1ccc(OCCc2c(CCNS(=O)(=O)Cc3ccccc3)n(C(c3ccccc3)c3ccccc3)c3ccc(Cl)cc23)cc1,–
6.74,6.47,O=C(O)c1ccc(OCCc2c(CCNS(=O)(=O)Cc3ccncc3)n(C(c3ccccc3)c3ccccc3)c3ccc(Cl)cc23)cc1,–
7.22,7.52,Cc1ccccc1CS(=O)(=O)NCCc1c(CCOc2ccc(C(=O)O)cc2)c2cc(Cl)ccc2n1C(c1ccccc1)c1ccccc1,–
7.52,7.52,Cc1cccc(C)c1CS(=O)(=O)NCCc1c(CCOc2ccc(C(=O)O)cc2)c2cc(Cl)ccc2n1C(c1ccccc1)c1ccccc1,clearance [1]: 13 mL/min/kg
6.64,6.85,O=C(O)c1ccc(OCCc2c(CCNS(=O)(=O)Cc3ccc4ccccc4c3)n(C(c3ccccc3)c3ccccc3)c3ccc(Cl)cc23)cc1,–
